Sampled rows, rich in hits. Any-hit rate of the full collection: about 2.1%.
PAX8 reporter: inhibitors of PAX8 transcriptional activity in RMG-I cells; inhibition, % at 12.6 µM; RMG-I TPO-luciferase reporter, SteadyGlo, 24 h; 1.2% of 360,000 active; AID 652154;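 active means mean replicate inhibition at least 60% with every replicate also reaching 60%; inconclusive means only one of the two criteria is met; inactive means mean below 60% and not all replicates reaching 60%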;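 further: luciferase light reporting Pax8 driven TPO promoter activity; plate controls were median of neutral control wells for no effect and mitoxantrone controls for full effect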
EBV LMP1 NFkB: inhibitors of Epstein-Barr LMP1-induced NF-kappaB reporter. LMP1-induced NF-kappaB luciferase reporter cells, luminescence. inhibition, % at 12.5 µM. 0.69% of 350,000 active. AID 504558; in the data active means inhibition above about 41%; inconclusive means no clear call, values can overlap the other calls;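 further: 0% = neutral control wells and 100% = reference inhibitor control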
EWS-Fli inh: EWS/Fli transcriptional activity inhibition | A673 NR0B1-luciferase reporter, viability-normalised | inhibition, % at 12.6 µM | 0.67% of 350,000 active;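 active means mean inhibition of at least 50% after viability correction, with every replicate also passing that limit; inconclusive means mean reaches 50% but only one of two replicates passes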;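 further: firefly luciferase signal divided by Alamar Blue viability fluorescence both relative to DMSO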
Shn3 inh set2: inhibitors of Schnurri-3 3'UTR reporter in osteoblasts; 0.52% of 360,000 active; AID 588674; Clone20 osteoblast Shn3 3'UTR firefly luciferase, 24 h; inhibition, % at 12.5 µM;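 active means mean inhibition of at least 75% with every replicate also reaching 75%; inconclusive means mean inhibition at least 75% but some replicate below; inactive means mean inhibition below 75%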;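 further: 0% = median of neutral control wells and 100% = pilot-screen positive control compound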
FN deposition inh: fibronectin deposition inhibition. AH1F fibroblasts, Alexa488-fibronectin deposition fluorescence, overnight. 0.086% of 350,000 active. inhibition, % at 12.6 µM;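 active means mean inhibition across replicates of 30% or more, regardless of how many single replicates reach that level; inconclusive means mean under 30% yet at least half of replicates reach 30%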;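 further: positive control wells lacked labelled fibronectin entirely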
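Test system: AH1F fibroblast monolayer depositing Alexa488-labelled fibronectin into matrix. Input: 10000 cells per well. Technique: fluorescence, ex 485 nm, em 525 nm. Buffer or medium: DMEM plus 2% serum, read in PBS. Timing: 1 h cell adhesion before compound, then overnight fibronectin incubation. Compound: single dose, pinned. Read-out basis: inhibition from reduced deposited-fibronectin fluorescence.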
aSyn UTR inh: 5' untranslated region of α-synuclein, MLPCN primary screen | inhibition, % (tested at 7.5 µM) | 0.82% of 300,000 active | AID 1813 | alpha-synuclein 5'UTR reporter, inhibitor activity; in the data active means inhibition above about 60%; inconclusive means no clear call, values can overlap the other calls;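 further: H4 neuroglioblastoma cells stably carrying SNCA 5'UTR luciferase fusion; 0% = DMSO wells and 100% = positive control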
Starred values were filed as active, the others as inactive; ? = inconclusive; nt = no result given.

SMILES	PAX8 reporter	EBV LMP1 NFkB	EWS-Fli inh	Shn3 inh set2	FN deposition inh	aSyn UTR inh
O=C(CCCN1CCC(O)(c2cccc(C(F)(F)F)c2)CC1)c1ccc(F)cc1	2.8	5.1	10.8	5.7	3.6	nt
CC(C)CC#Cc1ccc2c(c1)O[C@H](CN(C)Cc1cccc(F)c1)[C@@H](C)CN([C@@H](C)CO)S2(=O)=O	nt	nt	62.1*	nt	-15.7	nt
O=C(CCS(=O)(=O)c1ccccc1)Nc1nccs1	39.7	83.8*	1.4	0.4	0.9	-23.7
COC(=O)c1c(NC(=O)c2ccccc2)sc2c1CC(C)(C)NC2(C)C	-7.2	-2.7	-6.6	-4.3	0.2	4.1
CO[C@@H]1CN(C)C(=O)c2cc(NS(=O)(=O)c3c(C)noc3C)ccc2OC[C@H](C)NC[C@@H]1C	nt	nt	1.9	nt	15.2	nt
O=C(CNc1ccccc1)N/N=C/c1c(O)ccc2ccccc12	8.1	23.8	0.0	91.0*	11.4	68.6*
CC(=O)Oc1ccc(OC(C)=O)c(SCCCCCCl)c1	14.7	-72.3	53.6*	95.0*	6.1	-60.2
Cc1ccc2[nH]c(-c3cccc(F)c3)cc(=O)c2c1	9.2	-7.2	56.7*	-32.8	-7.4	81.0*
Cc1ccc(-c2noc(CCC(=O)NCC3CCCO3)n2)cc1 (stereo unspecified)	nt	6.6	nt	-16.5	nt	-29.8
Cc1cccc(/C=C/c2onc(C)c2S(=O)(=O)N2CCC(C(=O)NC(C)(C)C)CC2)c1	6.3	-3.2	4.0	-2.7	-18.3	12.1
O=c1cc(-c2cccc(F)c2)[nH]c2ccccc12	57.1	1.2	65.6*	-9.7	-7.5	86.6*
O=C(C[C@H]1C[C@@H]2c3cc(NS(=O)(=O)c4ccc(F)cc4)ccc3O[C@@H]2[C@H](CO)O1)NCc1ccc(Oc2ccccc2)cc1	33.8	nt	24.8	nt	nt	nt
CCOC(=O)c1sc(NC(=O)c2cccc(S(=O)(=O)N3c4ccccc4CC3C)c2)cc1C (stereo unspecified)	4.1	-17.1	4.2	31.6	3.5	79.5*
C=C1C(=O)[C@]23C[C@H]1CCC2[C@@]1(C)C(C[C@@H]3O)[C@](C)(C(=O)OC)CC[C@@H]1O (stereo partly specified)	107.9*	nt	59.5*	99.2*	-1.3	nt
Cc1nnc(C)n1/N=C/c1c(O)ccc2ccccc12	14.9	3.2	3.8	13.4	-2.4	-4.9
CC(=O)Nc1ccc(S(=O)(=O)N(Cc2cc3ccc(C)cc3[nH]c2=O)CC2CCCO2)cc1 (stereo unspecified)	-5.5	-4.8	-2.2	-0.7	-2.3	82.4*
CC(Oc1ccc(Cl)cc1Cl)c1nc(-c2ccc(NC(=O)c3cccnc3)cc2)no1 (stereo unspecified)	nt	-11.8	nt	67.2	nt	91.6*
Cc1ccc(C)c(S(=O)(=O)Nc2ccc(-n3cnnn3)cc2)c1	nt	5.8	nt	82.7*	nt	nt
CCc1nnc(NC(=O)c2ccncc2)s1	nt	-7.1	nt	-16.7	nt	-5.8
C[C@H]1CCCCO[C@@H](CN(C)Cc2ccc(C(=O)O)cc2)[C@@H](C)CN([C@@H](C)CO)C(=O)c2cc(NS(=O)(=O)c3cccs3)ccc2O1	-8.2	nt	-8.0	nt	nt	nt
Cc1ccccc1COC(=O)c1nn(-c2ccccc2)nc1N	-21.5	-11.4	2.2	4.2	31.0*	-20.4
N#Cc1ccc2nc(-c3ccc(CN4CCC(c5nc6ccccc6[nH]5)CC4)cc3)c(-c3ccccc3)nc2c1	78.3*	nt	18.3	nt	22.8	nt
C[C@@H]1CN([C@@H](C)CO)C(=O)c2cc(NS(=O)(=O)c3cn(C)cn3)ccc2O[C@@H]1CN(C)C(=O)Nc1ccc(C(F)(F)F)cc1	nt	nt	2.6	nt	0.7	nt
NC(=S)NN=Cc1nccc2ccccc12	55.0	82.1*	11.0	79.2	nt	nt
COc1ccc(NC(=O)c2nc(C)c(C3(C)CC(c4ccccc4)=NO3)s2)cc1 (stereo unspecified)	43.6	16.2	54.8*	21.3	2.2	28.5
SMILES	PAX8 reporter	EBV LMP1 NFkB	EWS-Fli inh	Shn3 inh set2	FN deposition inh	aSyn UTR inh
COc1ccc(-c2sc3ccc(N4CCOCC4)cc3c2C#CCCO)cc1	65.1*	-80.4	13.1	-11.4	-12.4	nt
COc1cc(C(=O)NC2CCN(C)CC2)ccc1Nc1ncc2c(n1)N(Cc1ccccc1)CCC(=O)N2C	-296.3	-3.9	54.9*	-18.2	13.3	nt
O=C1NC[C@@H](c2ccccc2)OC(=O)[C@H](Cc2ccc(F)cc2)C/C=C\C[C@H]1CC(=O)N(CCO)Cc1ccccc1	22.3	1.2	-0.1	19.7	7.9	nt
COc1ccc(CN(C(=O)CSc2nnc(-c3c[nH]c4ccccc34)o2)c2ccc(F)cc2)cc1OC	81.2*	36.0	nt	80.3	5.0	-43.4
C[C@@H]1CN([C@@H](C)CO)C(=O)Cc2cc(NC(=O)CCN3CCOCC3)ccc2O[C@@H]1CN(C)C(=O)Nc1ccccc1	4.5	nt	1.1	nt	nt	nt
COc1ccc2c3c(n(C)c2c1)[C@@H](CO)N(Cc1ccncc1)CC31CN(C(=O)Cc2ccncc2)C1	10.9	nt	0.4	nt	nt	nt
O=C(C1CCOCC1)N1[C@@H](CO)[C@@H](c2ccccc2)C12CN(Cc1cccnc1)C2	-1.8	nt	0.1	nt	nt	nt
Cn1c(SCC(=O)c2ccccc2)nnc1-c1ccncc1	0.8	4.3	-4.5	-11.6	-6.0	-31.4
C[C@@H]1CN([C@@H](C)CO)C(=O)c2cc(NC(=O)Nc3ccccc3)ccc2O[C@@H](C)CCCCO[C@H]1CN(C)C(=O)Cc1ccccc1	10.3	nt	7.1	nt	2.6	nt
CC(=O)NC[C@H]1[C@@H](c2ccc(-c3ccccc3)cc2)[C@H](CO)N1C(=O)C1CCC1	13.1	nt	-4.5	nt	nt	nt
CCCCOCCCNc1ncnc2c1[nH]c1ccccc12	nt	15.0	nt	83.3*	-1.3	-53.0
Cc1cc(C)nc(Nc2nc(C(N)Cc3ccc(F)cc3)cs2)n1 (stereo unspecified)	84.3*	nt	26.9	28.8	-30.9	nt
CCS(=O)(=O)N1CC2(C1)[C@H](c1ccccc1)[C@H](CO)N2C(=O)C1CC1	-2.8	nt	3.3	nt	nt	nt
CC(C)CC(N)c1csc(NC(=O)Nc2ccccc2C(C)C)n1 (stereo unspecified)	-23.6	nt	6.6	7.8	-3.8	nt
O=C(Nc1ccc(Cl)c(Cl)c1)Nc1nc(-c2ccccc2)cs1	20.4	55.8*	nt	41.0	-10.5	-1.1
CCCS(=O)(=O)c1nnnn1-c1cccc(OC)c1	nt	18.3	nt	98.6*	nt	-5.7
Cc1noc(C)c1S(=O)(=O)N(C)C[C@@H]1Oc2ccc(NS(C)(=O)=O)cc2C(=O)N([C@@H](C)CO)C[C@@H]1C	nt	nt	2.0	nt	nt	nt
COc1ccc2cc(CN(CC3CCCO3)C(=O)Nc3ccccc3OC)c(=O)[nH]c2c1 (stereo unspecified)	34.2	49.4*	42.8	7.7	-8.7	66.4*
COc1cc(C(=O)OCC(=O)Nc2sccc2C(N)=O)cc(OC)c1OC	8.9	7.0	61.2*	11.8	4.5	12.2
CS(=O)(=O)N1CC2(C1)[C@H](c1ccccc1)[C@H](CO)N2CC1CCCC1	nt	nt	1.0	nt	5.1	nt
CN(C)CCCNC(=O)C[C@H]1C=C[C@@H](NS(=O)(=O)c2ccccc2)[C@H](CO)O1	-5.3	nt	1.5	nt	nt	nt
COC1OC(COCc2ccccc2)C2OC(C)(C)OC2C1O (stereo unspecified)	104.0*	nt	-6.6	nt	-3.3	nt

Compound activity (PubChem)
